Reference: publication PMC4279188 (Theranostics, 2015)

How the values were obtained:
Akt = assay: Western blot of HUVECs, phosphorylated Akt; format: cell-based, human; conditions: co-treatment with PEG-Ex4
How it was run: (§1)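 HUVEC lysates were prepared in RIPA buffer and protein was quantified by BCA. Proteins were resolved by SDS-PAGE and transferred to nitrocellulose, then blocked in 5% milk. Blots were probed overnight at 4 °C with anti-VEGF or anti-pAkt plus anti-β-actin, followed by secondary antibodies. Detection was by chemiluminescence on X-ray film. pAkt blots were stripped at 50 °C for 30 min and reprobed for total Akt. Data are mean ± SEM.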

VEGF = assay: Western blot of HUVECs, VEGF; format: cell-based, human; conditions: co-treatment with PEG-Ex4
How it was run: as §1

[1] = breakdown by dipeptidyl peptidase-4 (DPP4); no reference given for the value; cited from earlier work

Molecule | effect of PEG-Ex4 on p-Akt in HUVECs, inhibition by co-treatment (Akt) | effect of PEG-Ex4 on VEGF expression in HUVECs, inhibition by co-treatment (VEGF) | half-life, in words [1]
O=c1cc(N2CCOCC2)oc2c(-c3ccccc3)cccc12 [LY294002] | abolished the effect of PEG-Ex4 on p-Akt | abolished | –
exendin-4(9-39) | abolished the effect of PEG-Ex4 on p-Akt | abolished | –
glucagon-like peptide-1 [GLP-1] | – | – | a few minutes
